Reference: publication PMC12399195 (Acta Pharmaceutica Sinica. B, 2025)
Substitutions are numbered along the chain they refer to. Blank lines part the entries; values can stand above or below the compound they belong to.

What was measured:
[1] = tested on: DXMS-induced osteoporotic mice; assay: In vivo anti-osteoporosis test in DXMS-induced osteoporotic mice; design: species or system C57BL/6J mice; details: for effect on weight loss induced by DXMS: five weeks
Summary of the method: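 Male C57BL/6J mice (6 weeks) were held SPF at 25 ± 2 °C, 50 ± 10% humidity and 12 h/12 h light/dark, with 7 days acclimatisation. They were randomised into five groups. DXMS was given i.p. at 2.5 mg/kg, five times weekly for five weeks. Test compound was dosed orally daily; PTH1–34 was given i.p. After five weeks, serum, femurs and tibias were collected. Serum ALP, OT/BGT, OPG and Col-1A1 were measured by ELISA kits. Data are mean ± SD.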

[2] = target: T1, Notum (Homo sapiens, UniProt Q6P988); assay: Notum inhibition assay, DO as fluorogenic substrate; type: biochemical
T1 sequence (Q6P988 20-496): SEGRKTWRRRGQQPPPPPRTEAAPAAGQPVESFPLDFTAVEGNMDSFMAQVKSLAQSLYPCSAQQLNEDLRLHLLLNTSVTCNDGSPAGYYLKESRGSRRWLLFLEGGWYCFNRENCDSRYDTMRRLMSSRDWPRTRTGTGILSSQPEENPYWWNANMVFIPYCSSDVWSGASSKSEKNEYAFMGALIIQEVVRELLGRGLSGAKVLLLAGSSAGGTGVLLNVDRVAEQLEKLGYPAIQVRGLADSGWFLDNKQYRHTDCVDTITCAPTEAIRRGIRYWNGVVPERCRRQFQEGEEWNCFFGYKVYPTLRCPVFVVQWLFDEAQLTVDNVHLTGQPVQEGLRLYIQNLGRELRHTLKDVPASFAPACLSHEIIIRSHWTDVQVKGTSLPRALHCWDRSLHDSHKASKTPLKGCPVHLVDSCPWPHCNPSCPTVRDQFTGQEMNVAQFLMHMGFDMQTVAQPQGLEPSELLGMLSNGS

[3] = target: T1, Notum; assay: Notum inhibition assay, OPTS as substrate; type: biochemical
[4] = tested on: healthy mice; assay: Toxicity test in healthy mice; type: in vivo, C57BL/6J mice; details: 200 mg/kg oral
[5] = tested on: MC3T3-E1 cells; assay: Cell viability; type: cell-based; details: for cytotoxicity towards MC3T3-E1 cells: 0–20 μmol/L, 96 h
[6] = tested on: MC3T3-E1 cells; assay: ALP staining, osteoblast differentiation in DXMS-challenged MC3T3-E1 cells; type: cell-based; details: 7 days
Summary of the method: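 MC3T3-E1 cells were kept in DMEM with 10% FBS and 1% penicillin–streptomycin at 37 °C under 5% CO₂. Cells were seeded at 2×10^3 cells/well and grown 24 h, then switched to inducible medium. DXMS and test compound were added together for seven days, with medium changed every two days. Cells were fixed 15 min in 4% paraformaldehyde at room temperature, PBS-washed, BCIP/NBT ALP-stained, imaged and quantified.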

[7] = tested on: CYPs; details: phase I metabolic systems, GSH trapping
[8] = target: T2, F268G Notum (Homo sapiens, UniProt Q6P988, F268G); assay: Inhibition of DO hydrolysis in F268G Notum mutant; type: biochemical
T2 sequence (Q6P988 20-496 F268G): T1 sequence (Q6P988 20-496) with F249G

[9] = tested on: MC3T3-E1 cells; assay: Alizarin red S staining, calcification in DXMS-challenged MC3T3-E1 cells; type: cell-based; details: DXMS-challenged (200 μmol/L) MC3T3-E1 cells, 21 days
[10] = tested on: Wnt/β-catenin signaling; type: cell-based; details: DXMS-challenged MC3T3-E1 cells, 7 days
[11] = Tissue distribution in mice after gavage; type: in vivo, C57BL/6J mice
Summary of the method: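 Twenty male C57BL/6J mice (6 weeks, 18–20 g) were randomised into four groups: control, 1 h, 2 h and 3 h. Test compound in 0.5% CMC-Na was given once by gavage. Mice were anaesthetised at 0, 1, 2 or 3 h, and blood and organs including femur were removed. Samples were centrifuged at 20,000 × g, 4 °C, 30 min, and compound concentration was determined by LC–MS/MS.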

[12] = cited from earlier work
[13] = 5-MP 20 and 40 mg/kg oral daily, PTH 100 μg/kg/day i.p.
[14] = IC50 (DO as probe), Notum-catalyzed DO hydrolysis
[15] = distal and mid-femur, vs DXMS-challenged mice
[16] = distal femur, DXMS-challenged mice

Compound: PTH: parathyroid hormone 1–34, positive drug for treating osteoporosis (SVSEIQLMHNLGKHLNSMERVEWLRKKLQDVHNF; Parathyroid hormone; UniProt P01270 32-65, looked up, fragment) [reference compound]
effect on weight loss induced by DXMS [1, 13]: neither PTH (positive control for osteoporosis) nor 5-MP (20 and 40 mg/kg) could significantly reverse the weight loss

Compound: O=c1ccc2cc3ccoc3cc2o1 [Psoralen]
IC50 [2, 14]: 108 ± 10.4 nM | IC50 [3]: 99.9 ± 10.8 nM | body weight ([4]; 14 consecutive days, mice): decreased significantly | death of mice ([4]; 14 consecutive days, mice): no death was observed | organ injury (H&E, pathological examination) ([4]; 14 consecutive days, mice): varying degrees of organ injury | organ coefficients of the heart, liver and kidney ([4]; 14 days, vs control): remarkably elevated | serum levels of ALP, CREA, UREA and TG ([4]; 14 days, vs control): elevate | serum levels of AST and ALT ([4]; 14 days, vs control): elevated | cytotoxicity towards MC3T3-E1 cells [5]: weak cytotoxicity | effect on ALP levels (osteoblast differentiation) [6]: relatively weak

Compound: O=c1ccc2ccc3occc3c2o1 [Isopsoralen]
IC50 [2, 14]: 72.7 ± 5.03 nM | IC50 [3]: 71.9 ± 11 nM | body weight ([4]; 14 consecutive days, mice): significantly decreased | death of mice ([4]; 14 consecutive days, mice): the mice began to die | organ injury (H&E, pathological examination) ([4]; 14 consecutive days, mice): varying degrees of organ injury | organ coefficients of the heart, liver and kidney ([4]; 14 days, vs control): remarkably elevated | serum levels of AST and ALT ([4]; 14 days, vs control): elevated | serum levels of CK, UREA and TG ([4]; 14 days, vs control): decrease | cytotoxicity towards MC3T3-E1 cells [5]: weak cytotoxicity | effect on ALP levels (osteoblast differentiation) [6]: relatively weak | formation of reactive intermediates [7]: metabolically bioactivated by CYPs to generate reactive intermediates

Compound: C[C@@H]1C[C@H]2[C@@H]3CCC4=CC(=O)C=C[C@]4(C)[C@@]3(F)[C@@H](O)C[C@]2(C)[C@@]1(O)C(=O)CO [DXMS, dexamethasone, reference compound]
cells diminished ([5]; 200 μmol/L): approximately 50%

IC50 [2]: 12800 ± 2440 nM
Compound: O=c1oc2cc(O)ccc2c2oc3cc(O)ccc3c12 [Coumestrol]

Compound: COc1c2ccoc2cc2oc(=O)ccc12 [5-MP, 5-methoxypsoralen]
Ki [2]: 23.5 nM | IC50 [2, 14]: 18.7 ± 2.08 nM | inhibition manner ([2]; inhibition kinetics, DO hydrolysis): competitive | IC50 [3]: 11.2 ± 0.6 nM | Ki [3]: 15.1 nM | inhibition manner ([3]; inhibition kinetics, OPTS hydrolysis): competitive | IC50 [8]: 1210 nM | organ injury (H&E, pathological examination) ([4]; 14 consecutive days, mice): no organ injury was observed | overall mortality rate ([4]; 14 consecutive days, mice): 0% | serological indicators of organ injury (ALT, AST, CK, CREA) ([4]; 14 days, vs control): no significant difference | serum levels of TC and TG ([4]; 14 days, vs control): decreased | spleen coefficient ([4]; 14 days, vs control): slight decline | organ coefficient ([4]; 14 days, vs control, except spleen): no significant difference | cytotoxicity towards MC3T3-E1 cells [5]: weak cytotoxicity | effect on ALP levels (osteoblast differentiation) [6]: dose-dependently mitigate the reduced ALP levels | effect on intracellular calcification (ARS staining) [9]: significantly reversed the intracellular calcium loss | mRNA levels of Notum, GSK3β, β-catenin, OPN and RUNX2 [10]: significantly reversed the abnormal mRNA levels | concentration at 2 h ([11]; male, C57BL/6J, mouse, femur, po, 40 mg/kg): 8.3 nM | concentration at 3 h ([11]; male, C57BL/6J, mouse, plasma, po, 40 mg/kg): 44.6 nM | tissue distribution ([11]; single oral dose 40 mg/kg, mice): high exposure in the plasma and the liver | effect on weight loss induced by DXMS [1, 13]: neither PTH (positive control for osteoporosis) nor 5-MP (20 and 40 mg/kg) could significantly reverse the weight loss | serum levels of osteogenic markers (ALP, OT/BGT, OPG, Col-1A1) ([1]; 5-MP 20 and 40 mg/kg oral daily, PTH 100 μg/kg/day i.p., vs DXMS): substantially increased | bone volume fraction (BV/TV) and bone mineral density (BMD) [1, 15]: significantly enhanced | trabecular and cortical bone thickness (micro-CT) [1, 15]: significantly improved | immunofluorescence signals of Notum in cortical bone tissues [1, 16]: significantly decreased | immunofluorescence signals of Notum in marrow cavity [1, 16]: hardly decrease | new bone formation (double labeling) ([1]; tibia, vs DXMS-challenged group): active new bone formation | half-life (t1/2) [12]: 4.21 h | formation of reactive intermediates [7]: did not detect reactive intermediates

IC50 [2]: 9450 ± 1380 nM
Compound: COc1c2occc2cc2ccc(=O)oc12 [8-Methoxypsoralen]
